PREPL inh: inhibitors of human prolyl oligopeptidase-like enzyme PREPL; inhibition, % at 5.96 µM; 0.68% of 320,000 active; recombinant PREPL, fluorescence polarization activity-based probe; Q4J6C6; in the data active = inhibition above about 43%;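 also: 0% = enzyme with DMSO and 100% = wells lacking enzyme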
PAFAH1B3 FP inh: inhibitors of human PAFAH1B3. AID 492972. 0.28% of 340,000 active. recombinant PAFAH1B3, FP-rhodamine probe, fluorescence polarization. inhibition, % at 3.39 µM. Q15102;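 active = inhibition above the screen-wide average of all tested compounds plus 3 SD, cut at about 25% in these data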;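 also: 0% = enzyme with DMSO only and 100% = wells lacking PAFAH1B3 protein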
Target sequence (Q15102 whole entry, looked up): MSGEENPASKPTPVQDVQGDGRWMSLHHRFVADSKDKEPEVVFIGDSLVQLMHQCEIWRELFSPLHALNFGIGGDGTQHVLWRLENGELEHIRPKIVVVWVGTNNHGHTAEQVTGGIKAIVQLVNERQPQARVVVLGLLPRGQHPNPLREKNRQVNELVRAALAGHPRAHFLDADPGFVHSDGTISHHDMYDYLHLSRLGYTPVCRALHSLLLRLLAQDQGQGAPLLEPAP
Apaf-1 inh: blocks human Apaf-1 apoptosome activity; O14727; reconstituted apoptosome caspase-3 activity, DEVD-Rh110 fluorescence; 0.71% of 330,000 active; inhibition, % at 20 µM; active = inhibition of at least 40% at 20 µM;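 also: plate controls were DMSO wells for no effect and DEVD-CHO caspase inhibitor wells for full effect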
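Material: cell-free apoptosome with Apaf-1, procaspase-3 and caspase-9; Buffer or medium: Hepes pH 7.5 with detergent and BSA; Reagent: cytochrome c trigger plus (Z-DEVD)2-Rh110 caspase-3 substrate; Times: compound with Apaf-1, dATP, procaspase-3 30 min, then 50 min reaction, room temperature; Technique: Rh110 fluorescence intensity.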
PAFAH2 inh: PAFAH2 (human) inhibition | Q99487 | inhibition, % at 3.39 µM | recombinant PAFAH2, FP-rhodamine activity probe, fluorescence polarization | 0.99% of 340,000 active;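 active = inhibition above the mean over all tested compounds plus 3 SD, cut at about 30% in these data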;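 also: inhibitors block probe labeling of enzyme so polarization drops; 0% = enzyme with DMSO and 100% = wells lacking PAFAH2 protein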
PAFAH1B2 inh: inhibitors of human PAFAH1B2; P68402; recombinant PAFAH1B2, FP-rhodamine activity probe, fluorescence polarization; inhibition, % at 3.39 µM; 1.2% of 340,000 active;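 active = inhibition above the mean of all tested compounds plus 3 SD, cut at about 24% in these data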;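 also: 0% = enzyme with DMSO and 100% = wells lacking PAFAH1B2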
Target sequence (P68402 whole entry, looked up): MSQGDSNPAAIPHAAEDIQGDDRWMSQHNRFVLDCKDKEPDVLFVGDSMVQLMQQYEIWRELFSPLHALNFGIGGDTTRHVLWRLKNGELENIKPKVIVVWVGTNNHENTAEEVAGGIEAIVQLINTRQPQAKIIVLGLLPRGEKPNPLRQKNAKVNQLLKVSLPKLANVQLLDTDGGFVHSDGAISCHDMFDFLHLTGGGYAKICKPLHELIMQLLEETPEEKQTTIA
pPAFAH FP inh: pPAFAH (human) enzyme inhibition; Q13093; recombinant pPAFAH, FP-rhodamine probe fluorescence polarization; inhibition, % at 3.39 µM; 1.5% of 330,000 active; AID 463082;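 active = inhibition above the mean inhibition across the screen plus 3 SD, cut at about 25% in these data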;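 also: inhibitors block binding of the rhodamine activity-based probe so polarization drops; 0% = enzyme with DMSO and 100% = wells lacking pPAFAH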
PAFAH2 confirm: confirmation of human PAFAH2 inhibitors. shares compounds with PAFAH2 inh. recombinant PAFAH2, FP-rhodamine activity probe, fluorescence polarization. inhibition, % at 3.39 µM. 65% of 2,300 active;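 active = mean inhibition over three repeats above a set limit taken from the earlier primary screen, cut at about 30% in these data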;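 also: inhibitor blocks binding of rhodamine activity probe so polarization falls; 0% = enzyme with DMSO and 100% = wells lacking PAFAH2 protein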
Starred values were filed as active, the others as inactive; · = not tested or not shown. Compounds with a hit are over-represented: about 3.5% of the library has one in this group of screens.

SMILES | PREPL inh | PAFAH1B3 FP inh | Apaf-1 inh | PAFAH2 inh | PAFAH1B2 inh | pPAFAH FP inh | PAFAH2 confirm
CC(=O)c1ccc(OCCCC(=O)OCc2nnc(-c3ccc(Cl)cc3)o2)cc1 | -13 | 1 | 16 | -6 | 9 | 14 | ·
COc1ccccc1CNC(=O)COC(=O)/C=C/c1ccc2c(c1)OCO2 | -11 | -1 | -2 | 39* | 2 | 3 | 43*
O=C(O)c1cc(-n2nnnc2SCc2ccccc2F)ccc1Cl | 1 | 2 | 0 | 0 | 1 | 1 | ·
O=C(COC(=O)/C=C/c1ccc(Br)o1)NC1CCCCC1 | 11 | 6 | -2 | 77* | 2 | 9 | 73*
CSc1ccc(/C=C/C(=O)OCC(=O)NCC2CCCO2)cc1 (centres undefined) | 7 | 9 | -4 | 39* | 3 | 5 | 22
CCOC(=O)C(=O)Cc1cccnn1 | · | 10 | · | 10 | 8 | · | ·
CCOc1ccc(C(=O)Nc2ccc(N3CCN(C(C)=O)CC3)cc2)cc1[N+](=O)[O-] | 6 | 11 | 10 | 6 | 0 | 11 | ·
COc1cccc(NC(=O)CN(C)C(=O)c2cccc(S(=O)(=O)N3c4ccccc4CC3C)c2)c1 (centres undefined) | · | 0 | 5 | 5 | 5 | · | ·
Cc1cc(O)c(C(C)C)cc1N=Cc1ccccc1O | -1 | 5 | 36 | -1 | 5 | 1 | ·
O=C(COC(=O)C12CC3CC(CC(O)(C3)C1)C2)Nc1cccc(Br)c1 | · | 8 | 6 | 74* | 10 | · | 69*
CC(=O)c1cccc(NC(=O)COC(=O)c2cccc(N3C(=O)c4ccccc4C3=O)c2)c1 | -12 | 6 | 9 | 52* | -1 | 1 | 46*
COc1cc(CC(=O)OCC(=O)Nc2ccc([N+](=O)[O-])cc2)cc(OC)c1OC | 9 | 4 | -7 | -1 | 4 | 5 | ·
Cc1cc(NC(=O)CSc2nc(=O)cc(N)n2-c2ccc(C)c(C)c2)no1 | -4 | 4 | 3 | 2 | 5 | 2 | ·
COc1ccc(/C=C/C(=O)OCC(=O)Nc2ccc(OC)c(S(=O)(=O)N3CCCCC3)c2)cc1 | 6 | -8 | 5 | 29 | -8 | -1 | ·
O=C(COC(=O)c1cccc(F)c1)NCCC1=CCCCC1 | 8 | 5 | 11 | 18 | 1 | 22 | ·
O=C(COC(=O)C1=COCCO1)Nc1cccc(Oc2ccccc2)c1 | -5 | 10 | 22 | 90* | 5 | 4 | 74*
CN(C)S(=O)(=O)c1cccc(NC(=O)COc2cccc3ccccc23)c1 | · | 7 | -3 | -11 | -1 | · | ·
CCCCCc1ccc(OCCOCCn2c[n+](C)c3ccccc32)c(CCCCC)c1 | · | 7 | · | 2 | 0 | · | ·
COc1cc(SC)ccc1C(=O)OCC(=O)NCC(C)C | 24 | 13 | 9 | 45* | 2 | 13 | 28
CCCCNC(=O)COC(=O)c1ccc(N(C)C)cc1 | -2 | 8 | -12 | 76* | -1 | 17 | 76*
Cn1nc(C(=O)OCC(=O)NC2CCS(=O)(=O)C2)c2ccccc2c1=O (centres undefined) | 6 | 1 | 3 | 4 | 2 | -6 | ·
Cc1ccc(/C=N/NC(=O)CSc2nc3nc(C)cc(C)n3n2)cc1 | 24 | 6 | -7 | 2 | 3 | -3 | ·
CNC(=O)[C@@]1(Cc2ccccc2)C=C[C@@H](C)N1C(C)=O | -6 | -4 | -7 | 8 | -4 | 4 | ·
O=C(COC(=O)c1ccc2c(c1)OCO2)Nc1ccccc1Cl | 11 | 5 | 0 | 58* | 6 | 1 | 44*
Cc1c(NC(=S)N/N=C/c2ccc(O)cc2)c(=O)n(-c2ccccc2)n1C | 6 | 1 | 4 | 12 | 2 | -7 | ·
SMILES | PREPL inh | PAFAH1B3 FP inh | Apaf-1 inh | PAFAH2 inh | PAFAH1B2 inh | pPAFAH FP inh | PAFAH2 confirm
N#CC1(NC(=O)COC(=O)c2ncc(Cl)c(Cl)c2Cl)CCCCC1 | 11 | 6 | 0 | 1 | -5 | 16 | ·
O=C(COC(=O)/C=C/c1cccs1)Nc1ccc(Cl)cc1F | 5 | -1 | -1 | 52* | 4 | 5 | 58*
COc1cc(NC(=O)COC(=O)C2CC2)c(C)cc1[N+](=O)[O-] | -3 | 5 | 5 | 46* | -2 | -1 | 28
CCCC1OC23CCCCC2C(C#N)(C(=N)O3)C1(C#N)C#N (centres undefined) | 3 | 21 | 1 | 30* | 15 | 13 | 0
Cc1ccc(S(=O)(=O)N(C)C)cc1NC(=O)COC(=O)/C=C/c1ccc2c(c1)OCO2 | 4 | 0 | 7 | 57* | -2 | 3 | 47*
CCc1ccccc1NC(=O)c1cc([N+](=O)[O-])ccc1N1CCOCC1 | 9 | 3 | 8 | 1 | 3 | 1 | ·
COc1ccccc1CNC(=O)C(=O)NCC1OCCCN1S(=O)(=O)c1cccs1 (centres undefined) | -3 | 2 | 11 | 5 | 5 | 12 | ·
O=C(COC(=O)C1CC2CCCC(C1)C2=O)Nc1ccccc1 (centres undefined) | 0 | 11 | -2 | 64* | 1 | 2 | 60*
CC(NC(=O)CN(c1ccccc1F)S(C)(=O)=O)c1ccccc1 (centres undefined) | -8 | 7 | 0 | 10 | 7 | 4 | ·
COc1cc(/C=C/C(=O)OCC(=O)NCCC2=CCCCC2)ccc1O | 23 | -5 | 8 | 57* | 3 | 14 | 63*
CN(C)c1cccc(C(=O)OCC(=O)Nc2ccccc2Cl)c1 | 15 | -2 | 1 | 54* | 1 | 10 | 50*
O=C(COC(=O)c1ccccc1C(=O)c1ccc(Cl)cc1)NCc1ccccc1 | -6 | 6 | 8 | 34* | 4 | 4 | 26
COc1ccccc1/C=C/C(=O)OCC(=O)Nc1c(F)cccc1F | 15 | 3 | 13 | 53* | -2 | 12 | 63*
Oc1ccccc1/C=N/NC(=S)NC1CC2CC1C1C=CCC21 (centres undefined) | 9 | 20 | 8 | 52* | 13 | 14 | 14
CC(C)=CC(=O)OCC(=O)Nc1cc(C)cc(C)c1 | 16 | 11 | 8 | 81* | 3 | 9 | 85*
COc1cccc(CNC2CCCCCCC2)c1OC | -2 | 12 | -5 | -3 | 4 | 1 | ·
COc1ccc(C(=O)N/N=C(\C)c2ccc3c(c2)C2C=CCC2C(c2ccccc2)N3)cc1 (centres undefined) | 20 | 1 | · | 8 | -3 | 10 | ·
COc1ccc(Cl)cc1NC(=O)CN(C)C(=O)CCc1nc2ccccc2c(=O)[nH]1 | 0 | 10 | 6 | 3 | 1 | -3 | ·
CCN(c1ccc(NC(=O)COC(=O)c2ccc(C)c(S(=O)(=O)N3CCOCC3)c2)cc1)C(C)C | 7 | -3 | 17 | 39* | 1 | 14 | 23
O=C1[C@H]2[C@@H](c3ccc(F)cc3)N3C(=O)N(c4ccc(Br)cc4)C(=O)[C@@]3(Cc3ccc(Cl)cc3)[C@H]2C(=O)N1C1CCCCC1 | -5 | -4 | 10 | -15 | -3 | 2 | ·
